This is a sample that favours compounds with a hit; in the whole collection about 0.48% have one here.
Rce1 inhib = yeast Rce1p protease inhibitors, primary screen, biochemical, fluorescence, cell-free homogeneous; yeast membranes, quenched prenylated peptide cleavage fluorescence; hit rate 0.27% among 290,000; AID 2563, 2010; calls only;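 active = fall in fluorescence gain of 50% or more versus controls, with final raw signal at or below 3038400; inconclusive = same 50% fall but final raw signal above 3038400; inactive = fall in fluorescence gain under 50%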;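 also: plate controls were neutral control wells for no effect and wells lacking membranes for full effect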
A1 inh = caspase 3/7 activation in MEF A1-2A-BIM cells, primary screen, A1 inhibitor project, cell-based, luminescence, HTS; Caspase-Glo 3/7 luminescence, 3 h; percent of clofoctol response, vehicle zero; caspase activation, % (no concentration beside the values); hit rate 0.066% among 330,000;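 active = over half of replicate activation scores above 10%, or exactly half above 10 with the replicate mean above 10; inconclusive = replicate mean below 10 yet half the replicates above 10; inactive = over half of replicates below 10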
proCasp3 act = activators of human procaspase-3 D3A mutant, primary screen, biochemical, absorbance, PC-3 D3A mutant, single concentration | activation, % at 8.5 µM | Caspase-3 (Homo sapiens), P42574 | recombinant procaspase-3 D3A, Ac-DEVD-pNA absorbance 405 nm | hit rate 0.11% among 330,000;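 active = activation above the mean of all tested compounds plus 3 SD, cut at about 21% in these data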;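 also: 0% = DMSO alone and 100% = DMSO wells spiked with extra 5 µM PC-3 D3A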
Target sequence (P42574 whole entry D9A/D28A/D175A): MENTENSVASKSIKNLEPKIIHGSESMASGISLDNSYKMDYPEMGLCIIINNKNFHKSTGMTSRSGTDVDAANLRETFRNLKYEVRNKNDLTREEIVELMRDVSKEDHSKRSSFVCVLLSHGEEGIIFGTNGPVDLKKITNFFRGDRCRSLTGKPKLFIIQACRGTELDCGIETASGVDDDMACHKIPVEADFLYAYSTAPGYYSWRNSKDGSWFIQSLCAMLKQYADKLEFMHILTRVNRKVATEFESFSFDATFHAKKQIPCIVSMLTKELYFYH
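Test system: Procaspase-3 D3A mutant; medium: Zinc-free HEPES/NaCl buffer with 0.01% Triton X-100 at pH 7.4; reagent: DEVD-pNA substrate; doses: one concentration, 8.5 µM nominal, 0.8% DMSO; times: 1 h preincubation plus 2 h reaction at 25 °C; signal: Epi-absorbance at 405 nm of released p-nitroaniline, 0 and 120 min; replicates: singlicate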
PolyA inh = polyadenylation inhibitors in yeast reporter cells, primary screen, luminescence, S. cerevisiae | S. cerevisiae SKY197-pL101 polyadenylation reporter, beta-gal luminescence; efflux-impaired pdr1/pdr3 knockout yeast; score 100 = 6 SD above DMSO | activity score, % at 12 µM | hit rate 0.02% among 300,000 | AID 1875, 2009;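 active = lowest replicate activity score at least 50, where 100 means six control SD above control mean; inconclusive = lowest score under 50 but half or more replicates reach 50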;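 also: yeast exposed to compound for 9 h at 30 °C; higher score means more reporter readthrough which indicates perturbed polyadenylation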
procasp7 counter = procaspase-7 activators, primary screen, counter-screen for procaspase-3 activator project, biochemical, absorbance, HTS, human. Caspase-7 (Homo sapiens), P55210. AID 463210, 2010. hit rate 0.093% among 330,000. recombinant procaspase-7, Ac-DEVD-pNA absorbance 405 nm; D23A/D198A/D206A triple mutant, cannot self-cleave; scale: DMSO 0, 5 µM enzyme 100. activation, % at 8.5 µM;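 active = percent activation above the screen-wide mean plus 3 SD, cut at about 25% in these data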
Target sequence (P55210 whole entry D23A/D198A/D206A): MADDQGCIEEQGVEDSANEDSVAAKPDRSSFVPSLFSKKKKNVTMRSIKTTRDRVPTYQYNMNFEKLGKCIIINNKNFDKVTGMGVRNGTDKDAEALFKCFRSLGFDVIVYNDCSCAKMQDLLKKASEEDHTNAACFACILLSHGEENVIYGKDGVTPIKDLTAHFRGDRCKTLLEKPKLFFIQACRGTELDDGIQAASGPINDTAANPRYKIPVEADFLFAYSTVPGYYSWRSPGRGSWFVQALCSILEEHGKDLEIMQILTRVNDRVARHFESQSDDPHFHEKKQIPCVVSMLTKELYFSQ
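Material: Procaspase-7 triple mutant (PC-7 D3A) | Quantity: 2 µM procaspase-7 mutant as dispensed | Reagent: DEVD-pNA substrate | Times: 1 h preincubation, 2 h reaction | Technique: 405 nm absorbance of p-nitroaniline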
* = called active by the depositor; i = inactive; ? = inconclusive; / = no result given; + = active, no number.

SMILES	Rce1 inhib	A1 inh	proCasp3 act	PolyA inh	procasp7 counter
C#CCNC(=O)C1=C[C@@H](C2CCCCC2)C[C@@H](OCc2ccc(CO)cc2)O1	+	-1	1	-6	-3
COc1ccc(NC2CCCN(C(=O)c3ccc4[nH]c(C)c(C)c4c3)C2)cc1OC (centres undefined)	i	0	-14	14	-21
CCC1ON(c2ccccc2)C2c3nc4ccccc4n3CC12 (centres undefined)	i	0	1	9	2
CCn1c2ccccc2c2cc(/C=N/NC(=O)c3ccc(O)cc3)ccc21	+	0	3	-19	5
CC(C)(C)NC(=O)NC(=O)CN1CCN(S(=O)(=O)c2ccc3c(c2)OCCO3)CC1	i	-1	-7	4	10
CC(C)CCN(C(=O)Cc1ccc(Cl)c(Cl)c1)c1c(N)n(Cc2ccccc2)c(=O)[nH]c1=O	i	12*	4	2	11
c1ccc(CNc2nc(NCc3ccccc3)c3ccccc3n2)cc1	+	0	2	5	-5
COc1ccc(C(=O)c2c3ccc(C(F)(F)F)cc3[n+]([O-])n2CCCC(N)=O)cc1	i	0	7	-21	2
CC(C)CCN(C(=O)c1ccncc1)c1c(N)n(Cc2ccccc2)c(=O)[nH]c1=O	/	0	1	/	-1
Cc1ccc(S(=O)(=O)N(C)S(=O)(=O)c2ccc(C#N)cc2)cc1	i	0	-2	-3	5
COC(=O)C1=CNC=C(C(=O)OC)C1c1cccc2ccccc12	+	1	8	-2	13
COc1c(O)cccc1[C@@H](O)C1CCN(CCc2ccc(F)cc2)CC1	i	-1	9	14	-4
Cc1cccc2cc(CN(CCN(C)C)C(=S)Nc3ccccc3)c(=O)[nH]c12	i	0	12	-3	-1
COc1ccc(-c2nn(-c3ccccc3)cc2/C=C/C(=O)OCC(=O)Nc2ccccc2C#N)cc1	i	24*	13	-4	-3
CC(=O)c1ccc(NC(=O)C(C)Sc2nnc3ccccn23)cc1 (centres undefined)	/	0	1	/	4
Cc1nn2c(-c3ccc(S(=O)(=O)N4CCN(C)CC4)o3)nnc2c2ccccc12	i	-1	1	4	0
COc1cccc(NC(=O)Nc2cccn(Cc3ccc(C)cc3)c2=O)c1	+	0	0	-13	-7
CC(C)(C)NCCCCOc1ccccc1F	i	1	0	15	5
COc1cc2[nH]c3c(=O)n(CCN4CCOCC4)cnc3c2cc1OC	+	0	4	-13	-1
O=C(O)CCc1ccc(-c2cccs2)n1Cc1ccco1	+	0	-9	-10	-11
CCOc1ccc(N(Cc2ccc(OC)cc2)C(=O)c2ccco2)cc1	+	1	9	-6	-9
CCOC(=O)Cc1csc(/N=C/c2c(O)n(-c3ccc(C)c(C)c3)c(=O)c3ccccc23)n1	i	22*	-1	18	-2
CCCOc1ccc(-c2c(C(=O)N/N=C/c3cccs3)nnn2-c2nonc2N)cc1	+	0	4	6	1
Fc1ccc(-c2cc3nc(-c4ccccc4)cc(N4CCN(CCN5CCOCC5)CC4)n3n2)cc1	+	/	/	-10	/
COc1ccc(OC)c(C2C(C(C)=O)=C(O)C(=O)N2Cc2cccnc2)c1 (centres undefined)	i	5.2*	6	11	-4
SMILES	Rce1 inhib	A1 inh	proCasp3 act	PolyA inh	procasp7 counter
CCN(CC)CCCNC(=O)c1ccc2c(SCC(=O)O)c3c(nc2c1)CCC3	i	0	6	14	4
CCn1cc(/C=C(\NC(=O)c2ccccc2F)C(=O)N2CCOCC2)c2ccccc21	+	0	1	3	-2
CCOCc1cc(C)[nH]c(=O)c1C#N	+	0	-8	3	-7
COc1ccccc1CNC(=O)c1ccccc1N	+	0	3	-1	4
CCn1cc(/C=C(\NC(=O)c2ccccc2F)C(=O)N2CCCC2)c2ccccc21	+	0	-1	-1	-2
Cc1ccsc1/C=N/NC(=O)c1nnn(-c2nonc2N)c1-c1ccccc1	i	0	-6	-2	1
CCc1cc(=O)oc2cc(OCC(=O)N3CCC(C(=O)O)CC3)ccc12	+	1	5	-13	4
COc1ccc(C2C(O)C(c3c[nH]c4ccccc34)=NN2C(=O)CCl)cc1 (centres undefined)	i	8.0*	-6	22	2
CCn1cc(/C=C(\NC(=O)c2ccccc2Cl)C(=O)N2CCN(C)CC2)c2ccccc21	i	/	/	5	/
O=c1[nH]cccc1-c1nc2ccccc2n1Cc1cccc(Cl)c1	+	0	1	2	7
CCCNC(=O)c1onc(CS(=O)(=O)c2cc(C)cc(C)c2)c1C(=O)NCCC	/	0	7	/	11
CCCOc1ccc(-c2c(C(=O)N/N=C/c3ccncc3)nnn2-c2nonc2N)cc1	i	0	-2	20	-4
CCOC(=O)C1=C(c2ccccc2)NC(=O)NC1c1ccsc1 (centres undefined)	i	-1	/	20	/
CCOC1=NN(c2ccc(Cl)cc2)C(=O)/C1=C\N(C)C	i	1	5	-3	-3
Cc1nc(-c2ccc(Cl)cc2)sc1C1(C)CC(c2ccccc2)=NO1 (centres undefined)	i	-9	0	-14	5
O=C(COc1ccc(/C=N/NC(=O)c2cc3ccccc3o2)cc1Br)Nc1ccccc1	i	27*	14	7	-11
COc1ccc(OC)c(/C=N/NC(=O)CSc2cc(C)nc3c(OC)cccc23)c1	+	0	0	6	13
CCOC(=O)CC(N)c1cccc([N+](=O)[O-])c1 (centres undefined)	i	0	1	?	-4
CC1=NNC(=O)/C1=C\c1cn(-c2ccccc2)nc1-c1cccs1	i	16*	-18	-43	-3
COc1ccc(OC)c(Cc2nnc(CCC(=O)N3CCN(C4CCCC4)CC3)o2)c1	+	0	-5	-17	16
CCC(=O)NCCCNc1nc2c(C)cccc2cc1C#N	/	1	-2	10	-2
COC(=O)Cc1cc(=O)n2[nH]c(C)c(-c3ccccc3)c2n1	i	0	0	-15	-1
CCc1cc(N2CCOCC2)cc2c1[nH]c1ccccc12	+	0	-7	/	-14
Cc1cc(C)c2cc(C#N)c(NCCCNC(=O)CCC(=O)O)nc2c1	+	0	1	19	-5
NS(=O)(=O)c1ccc(N2N=C(c3ccccc3)CC2c2ccc(F)cc2)cc1 (centres undefined)	i	1	64*	?	86*

Source: PubChem BioAssay (several laboratories)
